Experimental data: ChEMBL document CHEMBL1144684, “Evaluation of a series of naphthamides as potent, orally active vascular endothelial growth factor receptor-2 tyrosine kinase inhibitors” (J Med Chem, 2008)
pIC50: −log10 of the molar value. Calls of active or inactive are those of the source. The rule behind the calls is not given here.

How the values were obtained:
[1] = Clearance in dog at 0.5 mg/kg, iv; assay type: ADME, organism-based, Canis lupus familiaris; set-up: dose 0.5 mg/kg, route intravenous; details: in vivo
In short: (§1)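 Compound given iv and po as single doses; vehicles: mouse iv PEG 400, po OraPlus; dog iv DMSO, po 1% Tween-80/2% HPMC/97% water; cynomolgus iv propylene glycol, po suspension.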

HUVEC [2] = experiment: Inhibition of bFGF-induced proliferation of HUVEC; assay type: functional, cell-based; details: Homo sapiens
In short: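 HUVEC seeded at 3000/well in DMEM with 10% FBS, 22 h; 2 h preincubation with serial compound dilutions, then 50 ng/mL VEGF or 20 ng/mL bFGF for 72 h at 37 °C. Freeze–thaw, CyQuant DNA dye read-out; IC50 by four-parameter logistic fit, averaged over ≥2 experiments.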

[3] = Tmax in mouse at 10 mg/kg, po; assay type: ADME, organism-based; set-up: dose 10 mg/kg, route oral; details: in vivo
In short: (§2)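 Oral suspension dosing; vehicles: mouse 10 mg/kg in OraPlus, dog 0.5 mg/kg in 1% Tween-80/2% HPMC/97% water, cynomolgus monkey 2 mg/kg.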

[4] = Half life in cynomolgus monkey at 2 mg/kg, po; assay type: ADME, organism-based, Macaca fascicularis; set-up: dose 2 mg/kg, route oral; details: in vivo; in short: as §1
[5] = Oral bioavailability in cynomolgus monkey at 2 mg/kg; assay type: ADME, organism-based, Macaca fascicularis; details: in vivo; in short: as §2
HT-29 [6] = experiment: Antitumor activity in human HT29 cell xenografted CD1 nu/nu mouse assessed as inhibition of tumor growth at 10 mg/kg, po qd for 14 days; assay type: functional; details: HT-29, 336 h, read-out: TGI
In short: (§3)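 Female CD-1 nu/nu mice, 4–8 weeks, implanted sc in hind flank with 1 × 10^7 HT29 (DMEM high glucose, 5% FBS) or Calu-6 (RPMI 1640, 10% FBS) cells; treatment began at 13–14 days (~300 mm3). Methanesulfonate salt given po qd in OraPlus for 14 days; caliper volumes twice weekly; n = 10/group; RMANOVA with Scheffé test.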

[7] = Cmax in dog at 0.5 mg/kg, po; assay type: ADME, organism-based, Canis lupus familiaris; set-up: dose 0.5 mg/kg, route oral; details: in vivo; in short: as §1
[8] = Oral bioavailability in mouse at 10 mg/kg; assay type: ADME, organism-based; details: in vivo; in short: as §2
[9] = Half life in mouse at 10 mg/kg, po; assay type: ADME, organism-based; set-up: dose 10 mg/kg, route oral; details: in vivo; in short: as §1
[10] = Tmax in Sprague-Dawley rat at 2 mg/kg, po; assay type: ADME, organism-based; set-up: dose 2 mg/kg, route oral; details: in vivo
In short: (§4)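 Male Sprague–Dawley rats dosed iv at 0.5 mg/kg as DMSO solution or po at 2 mg/kg as suspension in 100% OraPlus. Serial jugular blood, plasma LC-MS/MS quantitation, noncompartmental analysis.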

[11] = target: Mast/stem cell growth factor receptor Kit (Homo sapiens) (UniProt P10721); experiment: Inhibition of c-Kit
[12] = Volume of distribution at steady state in cynomolgus monkey at 0.5 mg/kg, iv; assay type: ADME, organism-based, Macaca fascicularis; set-up: dose 0.5 mg/kg, route intravenous; details: in vivo, read-out: Vdss
In short: (§5)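 Intravenous dosing of male/unspecified animals per species; vehicles: mouse 2 mg/kg in Peg 400, dog 0.5 mg/kg in DMSO, cynomolgus monkey 0.5 mg/kg in propylene glycol. Parameters from plasma concentration–time data by noncompartmental analysis.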

Liver microsomes [13] = experiment: Metabolic stability assessed as covalent binding in absence of NADPH in rat liver microsomes at 10 uM after 1 hr; assay type: ADME, Microsome
In short: (§6)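 14C-labelled compound at 10 µM with human or rat liver microsomes (1 mg/mL) in 0.1 M potassium phosphate pH 7.4, with or without 1 mM NADPH and 1 mM glutathione, 60 min; quenched with ice-cold acetonitrile. Pellet washed with 80% methanol and ethanol/ether, solubilized, protein by BCA, radioactivity by scintillation counting.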

Liver microsomes [14] = experiment: Metabolic stability assessed as covalent binding in presence of NADPH and GSH in human liver microsomes at 10 uM after 1 hr; assay type: ADME, Microsome; in short: as §6
[15] = AUC (0 to infinity) in Sprague-Dawley rat at 2 mg/kg, po; assay type: ADME, organism-based; set-up: time infinity, dose 2 mg/kg, route oral; details: plasma
In short: (§7)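 Male Sprague–Dawley rats dosed iv via femoral vein as DMSO solution (1 or 0.5 mg/kg) or po by gavage as OraPlus suspension (pH 2.0–2.2 with methanesulfonic acid; 10 or 2 mg/kg). Serial jugular blood over 12–24 h; plasma acetonitrile precipitation, LC-MS/MS (MRM) with internal standard; noncompartmental parameters.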

[16] = Volume of distribution at steady state in dog at 0.5 mg/kg, iv; assay type: ADME, organism-based, Canis lupus familiaris; set-up: dose 0.5 mg/kg, route intravenous; details: in vivo, read-out: Vdss; in short: as §5
[17] = target: Hepatocyte growth factor receptor (Homo sapiens, UniProt P08581); experiment: Inhibition of c-Met
HT-29 [18] = experiment: Antitumor activity in human HT29 cell xenografted CD1 nu/nu mouse assessed as inhibition of tumor growth at 30 mg/kg, po qd for 14 days; assay type: functional; details: HT-29, 336 h, read-out: TGI; in short: as §3
[19] = target: Macrophage colony-stimulating factor 1 receptor (Homo sapiens) (UniProt P07333); experiment: Inhibition of c-fms
Liver microsomes [20] = experiment: Metabolic stability assessed as covalent binding in presence of NADPH and GSH in rat liver microsomes at 10 uM after 1 hr; assay type: ADME, Microsome; in short: as §6
[21] = Oral bioavailability in dog at 0.5 mg/kg, po; assay type: ADME, organism-based, Canis lupus familiaris; details: in vivo; in short: as §2
[22] = Half life in Sprague-Dawley rat at 0.5 mg/kg, iv; assay type: ADME, organism-based; set-up: dose 0.5 mg/kg, route intravenous; details: in vivo; in short: as §7
[23] = Volume of distribution at steady state in mouse at 2 mg/kg, iv; assay type: ADME, organism-based; set-up: dose 2 mg/kg, route intravenous; details: in vivo, read-out: Vdss; in short: as §5
[24] = Aqueous solubility in 0.01 N Hcl; assay type: physicochemical
[25] = Tmax in cynomolgus monkey at 2 mg/kg, po; assay type: ADME, organism-based, Macaca fascicularis; set-up: dose 2 mg/kg, route oral; details: in vivo; in short: as §2
[26] = Half life in dog at 0.5 mg/kg, po; assay type: ADME, organism-based, Canis lupus familiaris; set-up: dose 0.5 mg/kg, route oral; details: in vivo; in short: as §1
[27] = Mean residence time in mouse at 2 mg/kg, iv; assay type: ADME, organism-based; set-up: dose 2 mg/kg, route intravenous; details: in vivo; in short: as §5
[28] = Intrinsic clearance in human liver microsomes at 1 uM; assay type: ADME, Microsome; details: read-out: Stability
In short: (§8)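 Human or rat liver microsomes (0.25 mg protein/mL) with 1 mM NADPH, 2 mM MgCl2 in 50 mM potassium phosphate pH 7.4 at 37 °C; compound 1 µM final. Sampled 0–40 min into acetonitrile, LC-MS/MS; ln % remaining vs time slope gives T1/2; CLint = (0.693/T1/2)/0.25 mg/mL.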

[29] = AUC (0 to 24 hrs) in mouse at 10 mg/kg, po; assay type: ADME, organism-based; set-up: time < 24 hr, dose 10 mg/kg, route oral; details: plasma; in short: as §1
Calu-6 (Homo sapiens) = experiment: Antitumor activity in human Calu6 cell xenografted CD1 nu/nu mouse assessed as inhibition of tumor growth at 6 mg/kg, po qd for 14 days; details: Calu-6, po, 336 h, read-out: TGI
[30] = target: Vascular endothelial growth factor receptor 2 (Homo sapiens, UniProt P35968)
[31] = Clearance in cynomolgus monkey at 0.5 mg/kg, iv; assay type: ADME, organism-based, Macaca fascicularis; set-up: dose 0.5 mg/kg, route intravenous; details: in vivo; in short: as §1
[32] = Intrinsic clearance in rat liver microsomes at 1 uM; assay type: ADME, Microsome; details: read-out: Stability; in short: as §8
[33] = target: Receptor-type tyrosine-protein kinase FLT3 (Homo sapiens) (UniProt P36888); experiment: Inhibition of Flt3
HUVEC [34] = experiment: Inhibition of VEGF-induced proliferation of HUVEC; assay type: functional, cell-based; details: Homo sapiens
[35] = Volume of distribution at steady state in Sprague-Dawley rat at 0.5 mg/kg, iv; assay type: ADME, organism-based; set-up: dose 0.5 mg/kg, route intravenous; details: in vivo, read-out: Vdss; in short: as §4
[36] = AUC (0 to 24 hrs) in cynomolgus monkey at 2 mg/kg, po; assay type: ADME, organism-based, Macaca fascicularis; set-up: time < 24 hr, dose 2 mg/kg, route oral; details: plasma; in short: as §1
[37] = target: Platelet-derived growth factor receptor alpha (Homo sapiens) (UniProt P16234); experiment: Inhibition of PDGFRalpha

Sequence of Mast/stem cell growth factor receptor Kit (Homo sapiens) (P10721 whole entry): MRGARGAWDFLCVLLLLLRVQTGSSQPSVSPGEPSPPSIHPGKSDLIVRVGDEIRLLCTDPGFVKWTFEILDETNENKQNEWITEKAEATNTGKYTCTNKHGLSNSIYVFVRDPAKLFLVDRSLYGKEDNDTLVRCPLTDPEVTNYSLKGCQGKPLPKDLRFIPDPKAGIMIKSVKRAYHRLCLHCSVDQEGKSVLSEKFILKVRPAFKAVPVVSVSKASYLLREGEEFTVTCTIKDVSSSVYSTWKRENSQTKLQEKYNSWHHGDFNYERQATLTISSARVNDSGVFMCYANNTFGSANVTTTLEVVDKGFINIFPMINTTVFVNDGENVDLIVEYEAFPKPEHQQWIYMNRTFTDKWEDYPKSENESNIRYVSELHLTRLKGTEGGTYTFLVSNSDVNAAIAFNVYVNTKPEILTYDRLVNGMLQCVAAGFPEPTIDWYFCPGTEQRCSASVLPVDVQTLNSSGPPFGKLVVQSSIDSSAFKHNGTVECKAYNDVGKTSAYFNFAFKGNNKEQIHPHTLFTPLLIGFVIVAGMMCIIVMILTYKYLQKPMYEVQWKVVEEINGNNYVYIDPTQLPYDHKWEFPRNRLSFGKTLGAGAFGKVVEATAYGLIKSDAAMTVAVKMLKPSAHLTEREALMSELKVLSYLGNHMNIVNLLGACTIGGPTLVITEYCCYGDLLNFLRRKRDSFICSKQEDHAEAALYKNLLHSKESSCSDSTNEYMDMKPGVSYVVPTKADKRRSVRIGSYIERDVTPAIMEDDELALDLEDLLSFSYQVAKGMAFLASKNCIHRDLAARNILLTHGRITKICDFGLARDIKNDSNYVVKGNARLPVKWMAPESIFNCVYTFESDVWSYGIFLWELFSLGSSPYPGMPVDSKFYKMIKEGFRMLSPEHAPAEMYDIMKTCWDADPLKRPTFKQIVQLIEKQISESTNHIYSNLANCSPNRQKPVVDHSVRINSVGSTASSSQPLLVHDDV
Sequence of Receptor-type tyrosine-protein kinase FLT3 (Homo sapiens) (P36888 whole entry): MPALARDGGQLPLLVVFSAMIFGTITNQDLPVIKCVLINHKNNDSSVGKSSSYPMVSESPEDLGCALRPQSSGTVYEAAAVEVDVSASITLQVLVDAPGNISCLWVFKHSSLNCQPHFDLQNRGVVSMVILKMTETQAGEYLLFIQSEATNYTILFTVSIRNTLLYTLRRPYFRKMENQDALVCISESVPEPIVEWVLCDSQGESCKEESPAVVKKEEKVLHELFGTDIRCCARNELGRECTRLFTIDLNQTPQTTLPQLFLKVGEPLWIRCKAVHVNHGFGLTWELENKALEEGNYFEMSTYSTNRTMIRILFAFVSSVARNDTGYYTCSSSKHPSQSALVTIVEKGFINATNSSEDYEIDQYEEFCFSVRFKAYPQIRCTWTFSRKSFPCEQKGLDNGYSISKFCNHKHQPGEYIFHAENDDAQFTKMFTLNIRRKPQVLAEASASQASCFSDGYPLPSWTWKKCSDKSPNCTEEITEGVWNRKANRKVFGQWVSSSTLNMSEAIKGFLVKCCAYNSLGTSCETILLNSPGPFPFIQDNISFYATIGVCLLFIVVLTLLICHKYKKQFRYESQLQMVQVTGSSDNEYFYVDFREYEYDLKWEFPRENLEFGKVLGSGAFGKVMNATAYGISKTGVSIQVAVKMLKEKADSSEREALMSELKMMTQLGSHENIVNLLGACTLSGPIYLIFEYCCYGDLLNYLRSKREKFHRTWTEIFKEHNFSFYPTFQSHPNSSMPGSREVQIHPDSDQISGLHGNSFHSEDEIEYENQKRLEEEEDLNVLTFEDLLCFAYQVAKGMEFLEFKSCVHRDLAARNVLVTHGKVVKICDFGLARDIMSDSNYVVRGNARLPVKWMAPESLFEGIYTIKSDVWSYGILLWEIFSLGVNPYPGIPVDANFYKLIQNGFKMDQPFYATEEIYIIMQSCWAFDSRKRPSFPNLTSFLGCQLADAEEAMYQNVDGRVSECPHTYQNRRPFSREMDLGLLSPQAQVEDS
Sequence of Macrophage colony-stimulating factor 1 receptor (Homo sapiens) (P07333 whole entry): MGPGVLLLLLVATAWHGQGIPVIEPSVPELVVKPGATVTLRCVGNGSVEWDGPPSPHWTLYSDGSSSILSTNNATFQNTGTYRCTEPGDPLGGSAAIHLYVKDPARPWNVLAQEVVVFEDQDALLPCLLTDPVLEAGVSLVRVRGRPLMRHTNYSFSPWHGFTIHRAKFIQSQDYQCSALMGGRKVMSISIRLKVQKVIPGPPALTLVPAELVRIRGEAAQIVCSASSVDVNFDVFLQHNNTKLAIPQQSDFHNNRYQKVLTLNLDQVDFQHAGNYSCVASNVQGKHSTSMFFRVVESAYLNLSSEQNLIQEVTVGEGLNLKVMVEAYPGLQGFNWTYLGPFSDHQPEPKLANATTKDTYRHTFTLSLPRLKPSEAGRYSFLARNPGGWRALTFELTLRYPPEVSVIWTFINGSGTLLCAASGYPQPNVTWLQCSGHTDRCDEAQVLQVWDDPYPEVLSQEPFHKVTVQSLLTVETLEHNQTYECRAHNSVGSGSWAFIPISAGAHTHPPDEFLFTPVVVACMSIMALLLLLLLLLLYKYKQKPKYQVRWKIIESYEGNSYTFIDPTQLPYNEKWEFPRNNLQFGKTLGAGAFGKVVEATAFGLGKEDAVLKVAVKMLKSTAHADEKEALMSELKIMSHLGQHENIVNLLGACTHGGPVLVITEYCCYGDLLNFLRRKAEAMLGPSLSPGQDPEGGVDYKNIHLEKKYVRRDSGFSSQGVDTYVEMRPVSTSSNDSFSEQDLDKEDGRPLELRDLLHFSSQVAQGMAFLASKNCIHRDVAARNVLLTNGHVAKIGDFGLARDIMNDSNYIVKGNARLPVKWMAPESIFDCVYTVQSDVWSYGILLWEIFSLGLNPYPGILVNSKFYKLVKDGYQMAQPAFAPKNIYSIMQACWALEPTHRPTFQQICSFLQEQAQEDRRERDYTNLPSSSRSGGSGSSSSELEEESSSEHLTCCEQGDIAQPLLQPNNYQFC
Sequence of Hepatocyte growth factor receptor (P08581 whole entry): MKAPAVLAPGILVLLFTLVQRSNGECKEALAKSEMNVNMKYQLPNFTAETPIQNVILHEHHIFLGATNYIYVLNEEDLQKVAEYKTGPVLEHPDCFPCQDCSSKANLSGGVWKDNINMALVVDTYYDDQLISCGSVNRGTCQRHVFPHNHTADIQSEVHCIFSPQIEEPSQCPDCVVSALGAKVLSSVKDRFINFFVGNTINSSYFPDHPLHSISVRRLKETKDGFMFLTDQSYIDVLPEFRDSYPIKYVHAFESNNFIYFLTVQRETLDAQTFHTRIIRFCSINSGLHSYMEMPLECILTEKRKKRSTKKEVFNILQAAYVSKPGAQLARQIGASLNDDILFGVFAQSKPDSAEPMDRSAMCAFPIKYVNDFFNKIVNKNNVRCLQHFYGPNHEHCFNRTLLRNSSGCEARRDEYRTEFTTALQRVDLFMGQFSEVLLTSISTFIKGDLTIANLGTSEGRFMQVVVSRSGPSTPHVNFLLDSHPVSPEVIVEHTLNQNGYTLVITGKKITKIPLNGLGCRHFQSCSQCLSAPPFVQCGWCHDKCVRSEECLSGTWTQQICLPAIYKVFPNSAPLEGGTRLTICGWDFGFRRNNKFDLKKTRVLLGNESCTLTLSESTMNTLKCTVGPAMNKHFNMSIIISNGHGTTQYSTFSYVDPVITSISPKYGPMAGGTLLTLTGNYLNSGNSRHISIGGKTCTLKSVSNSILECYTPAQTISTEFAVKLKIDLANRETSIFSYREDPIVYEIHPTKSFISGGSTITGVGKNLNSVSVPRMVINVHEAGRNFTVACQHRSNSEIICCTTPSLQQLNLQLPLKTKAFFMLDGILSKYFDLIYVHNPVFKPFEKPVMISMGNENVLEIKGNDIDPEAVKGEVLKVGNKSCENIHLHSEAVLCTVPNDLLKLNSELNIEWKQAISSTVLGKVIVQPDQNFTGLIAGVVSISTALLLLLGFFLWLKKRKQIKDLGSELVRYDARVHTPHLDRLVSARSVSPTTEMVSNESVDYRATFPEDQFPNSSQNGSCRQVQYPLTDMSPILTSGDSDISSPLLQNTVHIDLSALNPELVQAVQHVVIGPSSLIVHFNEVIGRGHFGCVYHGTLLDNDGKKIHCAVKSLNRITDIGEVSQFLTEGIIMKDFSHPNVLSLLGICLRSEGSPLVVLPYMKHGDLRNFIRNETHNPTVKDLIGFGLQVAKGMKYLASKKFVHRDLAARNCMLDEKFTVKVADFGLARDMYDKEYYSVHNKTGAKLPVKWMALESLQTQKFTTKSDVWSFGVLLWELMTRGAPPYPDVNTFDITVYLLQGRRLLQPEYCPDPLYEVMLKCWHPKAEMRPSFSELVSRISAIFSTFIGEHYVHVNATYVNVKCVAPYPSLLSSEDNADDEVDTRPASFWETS

In the case of `COc1cc2nccc(Oc3ccc4c(C(N)=O)cccc4c3)c2cc1OC`, the clearance [1] was 1.72 mL/min/kg, the pIC50 (HUVEC [2]) was 6.64 and the Tmax [3] was 0.25 h. It also gave a half-life [4] of 13 h, a bioavailability [5] of 51% and an inhibition in vivo at 10 mg/kg (HT-29 [6]) of 85%. The Cmax [7] was 464 ng/mL, the bioavailability [8] was 39% and the half-life [9] was 5.6 h. For the same compound, the Tmax [10] was 1.6 h, the Activity [11] was “Active” and the Vd [12] was 6.82 L/kg. The Stability (Liver microsomes [13]) was 14 pmol/mg/h, the Stability (Liver microsomes [14]) was 3.2 pmol/mg/h and the AUC(0-inf) [15] was 8450 ng·h/mL. The Vd [16] was 1.86 L/kg, the pIC50 [17] was 5.16 and the inhibition in vivo at 30 mg/kg (HT-29 [18]) was 94%. For the same compound, the Activity [19] was “Active”, the Stability (Liver microsomes [20]) was 3.2 pmol/mg/h and the bioavailability [21] was 73%. It also gave a half-life [22] of 6 h, a Vd [23] of 5.74 L/kg and a solubility [24] of over 200 µg/mL. For the same compound, the Tmax [25] was 0.83 h, the half-life [26] was 16 h and the MRT [27] was 2.3 h. The microsomal CLint at 1 µM [28] was 7 µL/min/mg, the AUC(0-t) at 24 h [29] was 1500 ng·h/mL and the inhibition in vivo at 6 mg/kg (Calu-6 (Homo sapiens)) was 52%. It also gave a pIC50 [30] of 9.05, a clearance [31] of 13 mL/min/kg and a microsomal CLint at 1 µM [32] of 32 µL/min/mg. The Activity [33] was “inactive”, the pIC50 (HUVEC [34]) was 8.68 and the Vd [35] was 1.06 L/kg. For the same compound, the AUC(0-t) at 24 h [36] was 1360 ng·h/mL and the Activity [37] was “Active”.
